In ChEMBL document CHEMBL5365533, “DNA major versus minor groove occupancy of monomeric and dimeric crystal violet derivatives. Toward structural correlations” (Bioorg Med Chem, 2023):
The source made the active and inactive calls. No cut-off for these calls is given here.

Legend:
Calf thymus DNA [1] = test: Binding affinity to calf thymus DNA in Tris-HCl buffer at pH 7.0 assessed as differential groove occupancy at 100 uM by ITC analysis; type: nucleic-acid assay; conditions: Bos taurus
Procedure, shortened: (§1)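 ITC of CT DNA (100 μM/bp in cell) titrated with ligand (100 μM in syringe), 10 mM Tris-HCl pH 7.0; 25 injections of 10 μL at 30 °C, or for one ligand 50 injections of 5 μL at 27 °C. Buffer-into-DNA heats subtracted; single-site model gives K, N, ΔH and ΔS.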

[2] = Displacement of Ethidium bromide from DDD (5-CGAATT-3') hairpin DNA (unknown origin)/EtBr complex assessed as decrease in initial absorbance of DNA by crystal violet staining based analysis
[3] = Displacement of Ethidium bromide from NFAT1 (5-GAAAAA-3') hairpin DNA (unknown origin)/EtBr complex assessed as binding constant by crystal violet staining based analysis
[4] = Displacement of Ethidium bromide from STAT6 (5'-TCCTAG-3') hairpin DNA (unknown origin)/EtBr complex assessed as binding constant by crystal violet staining based analysis
[5] = Displacement of Ethidium bromide from cMyc (5'-CACGTG-3') hairpin DNA (unknown origin)/EtBr complex assessed as decrease in initial absorbance of DNA by crystal violet staining based analysis
[6] = Displacement of Ethidium bromide from cMyc (5'-CACGTG-3') hairpin DNA (unknown origin)/EtBr complex assessed as binding constant by crystal violet staining based analysis
[7] = Displacement of Ethidium bromide from G6 (5'-GGGGGG-3') hairpin DNA (unknown origin)/EtBr complex assessed as decrease in initial absorbance of DNA by crystal violet staining based analysis
[8] = Binding affinity to DDD hairpin DNA (unknown origin) assessed as binding constant at 100 uM by ITC analysis
Procedure, shortened: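 Isothermal titration calorimetry of DDD hairpin (10 μM in cell) titrated with ligand (100 μM in syringe), 10 mM Tris-HCl pH 7.0, 30 °C; 25 injections of 10 μL. Heats of dilution subtracted; single-site binding model fitted; K averaged from triplicate experiments.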

[9] = Binding affinity to DDD hairpin DNA (unknown origin) in Tris-HCl buffer at pH 5.0 assessed as negligible changes in helicity band formation at 245nm at 1 mM incubated for 5 mins by CD spectra analysis
Procedure, shortened: (§2)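 Ligand (1 mM stock) added in small aliquots to DDD hairpin (8.8 μM) in 10 mM Tris-HCl pH 5.0; mixed by inversion and incubated 5 min at 20 °C. CD recorded 215–350 nm in 0.5 nm steps as the average of three scans.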

Calf thymus DNA [10] = test: Binding affinity to calf thymus DNA assessed as hypochromic shift by UV spectroscopic analysis; type: nucleic-acid assay; conditions: Bos taurus
Procedure, shortened: (§3)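 UV titration in 10 mM Tris-HCl pH 7.0 with ligand fixed at 5.0 μM and CT DNA:ligand ratios of 0:1, 1:1, 2:1, 5:1, 10:1 and 30:1.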

AT rich DNA [11] = test: Displacement of Ethidium bromide from AT3 (5'-ATATAT-3') hairpin DNA (unknown origin)/EtBr complex assessed as decrease in initial absorbance of DNA by crystal violet staining based analysis; type: nucleic-acid assay
Calf thymus DNA [12] = test: Binding affinity to calf thymus DNA in Tris-HCl buffer at pH 7.0 assessed as decrease in viscosity incubated for 30 mins by Ostwald viscometer analysis; type: nucleic-acid assay; conditions: Bos taurus
Procedure, shortened: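 Ostwald viscometer at 23.0 ± 1 °C. CT DNA held at 300 μM/bp in 10 mM Tris-HCl pH 7.0 with ligand or ethidium at 0–26 μM, incubated 30 min before timing flow. (η/η0)^1/3 plotted against [ligand]/[DNA]; three replicates, SD shown.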

[13] = Binding affinity to DDD hairpin DNA (unknown origin) in Tris-HCl buffer at pH 5.0 assessed as reduction in base stacking band formation at 280nm at 1 mM incubated for 5 mins by CD spectra analysis; procedure, shortened: as §2
[14] = Displacement of Ethidium bromide from STAT6 (5'-TCCTAG-3') hairpin DNA (unknown origin)/EtBr complex assessed as decrease in initial absorbance of DNA by crystal violet staining based analysis
[15] = Displacement of Ethidium bromide from NFAT1 (5-GAAAAA-3') hairpin DNA (unknown origin)/EtBr complex assessed as decrease in initial absorbance of DNA by crystal violet staining based analysis
Calf thymus DNA [16] = test: Binding affinity to calf thymus DNA assessed as change in melting temperature by UV thermal denaturation assay; type: nucleic-acid assay; conditions: Bos taurus
Procedure, shortened: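 CT DNA in 10 mM Tris-HCl pH 7.0 at a DNA:ligand ratio of 30:1, in 1 cm quartz cuvettes. Absorbance read every 2 °C from 25 to 95 °C, heating at 1 °C/min. Tm taken from first-derivative plots.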

Calf thymus DNA [17] = test: Binding affinity to calf thymus DNA in Tris-HCl buffer at pH 7.0 assessed as change in enthalpy at 100 uM by isothermal titration […] analysis; type: nucleic-acid assay; conditions: Bos taurus; procedure, shortened: as §1
AT rich DNA [18] = test: Displacement of Ethidium bromide from AT3 (5'-ATATAT-3') hairpin DNA (unknown origin)/EtBr complex assessed as binding constant by crystal violet staining based analysis; type: nucleic-acid assay
Calf thymus DNA [19] = test: Ratio of Kapp for displacement of ethidium bromide from calf thymus DNA/EtBr complex to Kapp for displacement of ethidium bromide from calf thymus DNA/EtBr in presence of methyl green; type: nucleic-acid assay; conditions: Bos taurus
Procedure, shortened: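 Fluorescence titration of CT DNA (1.0 μM/bp) plus ethidium (0.5 μM), with or without netropsin or methyl green (0.5 μM each), against increasing ligand in 10 mM Tris-HCl pH 7.0. Excitation 520 nm, emission 590 nm, read after 3 min equilibration. C50 is the concentration giving 50% fluorescence loss; Kapp = 9.5×10^6 M⁻¹ × C_ethidium/C50.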

[20] = Binding affinity to DDD (5-CGAATT-3') hairpin DNA (unknown origin) assessed as binding constant by isothermal titration calorimetry
Calf thymus DNA [21] = test: Binding affinity to calf thymus DNA in Tris-HCl buffer at pH 7.0 assessed as change in entropy at 100 uM by isothermal titration […] analysis; type: nucleic-acid assay; conditions: Bos taurus; procedure, shortened: as §1
DNA [22] = test: Binding affinity to pUC-19 plasmid DNA (unknown origin) assessed as DNA cleavage incubated for 30 mins in presence of BamHI restriction enzyme by ethidium bromide staining based agarose gel electrophoresis analysis; type: nucleic-acid assay
Procedure, shortened: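 pUC-19 linearized with AlwNI (37 °C, 30 min), enzyme heat-killed at 80 °C for 20 min, then incubated with varying ligand concentrations. BamHI digestion for 30 min at 37 °C. Run on 1% agarose containing ethidium bromide, 120 V for 40 min; visualized by UV transillumination.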

Calf thymus DNA [23] = test: Binding affinity to calf thymus DNA assessed as bathochromic shift by UV spectroscopic analysis; type: nucleic-acid assay; conditions: Bos taurus; procedure, shortened: as §3
[24] = Binding affinity to DDD hairpin DNA (unknown origin) in Tris-HCl buffer at pH 5.0 assessed as negative induced CD bands formation at 310nm at 1 mM incubated for 5 mins by CD spectra analysis; procedure, shortened: as §2
DNA [25] = test: Displacement of Ethidium bromide from (AT)5 (5'-GGGATATA-TATATCCC-3') DNA (unknown origin)/EtBr complex assessed as decrease in initial absorbance of DNA by crystal violet staining based analysis; type: nucleic-acid assay
DNA [26] = test: Displacement of Ethidium bromide from A5T5 (5'-GGGAAAAATTTTTCCCCC-3') DNA (unknown origin)/EtBr complex assessed as decrease in initial absorbance of DNA by crystal violet staining based analysis; type: nucleic-acid assay
[27] = Displacement of Ethidium bromide from G5C5 (5'-AAAGGGGG-CCCCCTTT-3') DNA (unknown origin)/EtBr complex assessed as decrease in initial absorbance of DNA by crystal violet staining based analysis
Calf thymus DNA [28] = test: Binding affinity to calf thymus DNA in Tris-HCl buffer at pH 5.0 assessed as dye aggregation in the DNA groove at 310nm at 1 mM incubated for 5 mins by UV spectra analysis; type: nucleic-acid assay; conditions: Bos taurus
Procedure, shortened: (§4)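 CT DNA (80 μM/bp) in 10 mM Tris-HCl pH 5.0 received small aliquots of ligand from a 1 mM stock; incubated 5 min at 20 °C. CD (average of three scans) and UV spectra recorded 215–350 nm in 0.5 nm increments under identical conditions.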

Calf thymus DNA [29] = test: Binding affinity to calf thymus DNA in Tris-HCl buffer at pH 5.0 assessed as dye aggregation in the DNA groove at 337nm at 1 mM incubated for 5 mins by UV spectra analysis; type: nucleic-acid assay; conditions: Bos taurus; procedure, shortened: as §4

SMILES | Activity (Calf thymus DNA [1]) | C50 [2] [µM] | K [3] | K [4] | C50 [5] [µM] | K [6] [M⁻¹] | C50 [7] [µM] | K [8] | Activity (Calf thymus DNA [10]) | C50 (AT rich DNA [11]) [µM] | Activity (Calf thymus DNA [12]) | C50 [14] [µM] | C50 [15] [µM] | ΔTm (Calf thymus DNA [16]) [°C] | deltaH (Calf thymus DNA [17]) [kcal/mol] | K (AT rich DNA [18]) | K [20] | deltaS (Calf thymus DNA [21]) [kcal/mol] | Activity (Calf thymus DNA [23]) | other results
CN(C)c1ccc(C(=C2C=CC(=[N+](C)C)C=C2)c2ccc(/C=C/c3cc4c(cc3/C=C/c3ccc(C(=C5C=CC(=[N+](C)C)C=C5)c5ccc(N(C)C)cc5)cc3)OCO4)cc2)cc1 | Active | 0.78 | 49.8 10^5/M | 2.22 10^5/M | 1.8 | 32000 | 1.1 | 7.5 10^5/M | Active | 1.21 | Dose-Dependent Effect | 1.12 | 1.27 | 3.3 | 85.8 | 5.79 10^5/M | 7.54 10^5/M | 0.316 | Active | Activity [9]: Active; Activity [13]: Active; Ratio (Calf thymus DNA [19]): > 8; IC50 (DNA [22]): 5.4 µM; Activity [24]: Active
CN(C)c1ccc(C(=C2C=CC(=[N+](C)C)C(c3ccccc3)=C2)c2ccc(N(C)C)c(-c3ccccc3)c2)cc1-c1ccccc1 |  |  |  |  |  |  |  | 48.7 10^5/M |  |  |  |  |  | 2.2 |  |  |  |  |  | C50 (DNA [25]): 2.71 µM; C50 (DNA [26]): 3.13 µM; C50 [27]: 3.36 µM
CN(C)c1ccc(C(=C2C=CC(=[N+](C)C)C=C2)c2ccc(OCc3ccccc3COc3ccc(C(=C4C=CC(=[N+](C)C)C=C4)c4ccc(N(C)C)cc4)cc3)cc2)cc1 | Active | 1.57 | 29.1 10^5/M | 1.32 10^5/M | 1.56 | 5.06e+06 | 1 | 20.5 10^5/M | Active | 2.08 | Dose-Dependent Effect | 1.09 | 2.64 | 0.9 | -44.7 | 1.3 10^5/M | 20.5 10^5/M | -0.12 | Active | Activity (Calf thymus DNA [28]): Active; Activity (Calf thymus DNA [29]): Active
